One assay deals with MOLM-13. The assay is described as follows: Induction of apoptosis in human MOLM13 cells assessed as caspase 3/7 activation after 16 hrs by fluorescence assay. Format: functional, cell-based. In a few lines:
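MOLM-13 cells at 30000/well in RPMI, held up to 24 h (37 °C, 5% CO2), then exposed 16 h to compound or DMSO. Buffer with 10 mM HEPES pH 7.5, 2 mM EDTA, 0.1% CHAPS and 25 μM Z-DEVD-R110 substrate added; fluorescence read once signal stabilized. Percent apoptotic increase calculated relative to control cells.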

Assay [1] has as its system SK-BR-3. Put plainly: Inhibition of HSP70 in human SKBR3 cells assessed as Raf-1 degradation by Western blotting analysis. The assay is classed as cell-based. In a few lines: (§1)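 Cells (SKBr3, MDA-MB-468, MiaPaCa-2 in DME/F12; MOLM-13 in RPMI; 10% FBS) grown to 60–70% confluence, then given inhibitor or DMSO. Lysis in 50 mM Tris pH 7.4, 150 mM NaCl, 1% NP-40. Protein measured by BCA, and client proteins or cleaved PARP detected by immunoblotting with peroxidase-conjugated secondary antibody.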

Assay [2] relates to SK-BR-3. Put plainly: Induction of apoptosis in human SKBR3 cells assessed as c-PARP cleavage by Western blotting analysis. The assay is classed as functional. The gist of the method: as §1
In general terms: A western blot detects proteins with antibodies after separation by electrophoresis.

The target of assay [3] is Heat shock protein HSP 90-beta (Homo sapiens) (UniProt P08238). The assay is described as follows: Displacement of GM-Cy3B from HSP90 in human SKBR3 cells after 24 hrs by fluorescence polarization assay. As to conditions: SK-BR-3. On the technique in general: Polarisation of emitted light reports the rotation of a fluorescent probe.
Sequence of Heat shock protein HSP 90-beta (Homo sapiens) (P08238 whole entry): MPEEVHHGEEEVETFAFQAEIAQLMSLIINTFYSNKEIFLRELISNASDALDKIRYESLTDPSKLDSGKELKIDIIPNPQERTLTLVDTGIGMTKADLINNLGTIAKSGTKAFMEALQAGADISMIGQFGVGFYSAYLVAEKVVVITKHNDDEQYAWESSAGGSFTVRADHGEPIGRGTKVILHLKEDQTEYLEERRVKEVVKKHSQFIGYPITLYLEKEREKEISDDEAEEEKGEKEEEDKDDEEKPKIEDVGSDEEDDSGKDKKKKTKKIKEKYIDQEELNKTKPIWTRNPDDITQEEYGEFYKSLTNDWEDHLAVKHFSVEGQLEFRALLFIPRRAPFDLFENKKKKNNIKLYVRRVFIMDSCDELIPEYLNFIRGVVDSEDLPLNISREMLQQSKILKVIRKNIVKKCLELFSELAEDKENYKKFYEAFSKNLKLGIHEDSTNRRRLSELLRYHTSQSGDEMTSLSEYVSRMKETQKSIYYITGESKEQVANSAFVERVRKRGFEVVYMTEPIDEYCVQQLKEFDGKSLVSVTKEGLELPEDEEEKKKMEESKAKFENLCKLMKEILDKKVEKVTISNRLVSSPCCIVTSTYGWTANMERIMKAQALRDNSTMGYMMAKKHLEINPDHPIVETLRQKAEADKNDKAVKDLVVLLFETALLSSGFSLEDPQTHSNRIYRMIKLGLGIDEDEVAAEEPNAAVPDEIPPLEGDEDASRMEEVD
The test system of assay [4] is SK-BR-3. The assay is described as follows: Inhibition of HSP70 in human SKBR3 cells assessed as HER2 degradation by Western blotting analysis. Format: cell-based. The gist of the method: as §1
The subject of the next assay is Kasumi 1. The assay is described as follows: Cytotoxicity against human Kasumi-1 cells after 72 hrs by alamar blue assay. Format: functional, cell-based. The gist of the method:
(§2)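 Alamar Blue (resazurin) viability assay: attached cells (SKBr3) plated at 8000/well, suspension cells (Kasumi-1) at 20000/well, left 24 h at 37 °C, then drug added in triplicate for 72 h. Alamar Blue 50 μM added, fluorescence read 6 h later (ex 530, em 580 nm). Growth inhibition versus control corrected for time-zero population; IC50 = concentration giving 50% growth inhibition.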
A general note: Alamar Blue is a resazurin reagent that responds to reducing activity.

A short description of assay [5]: Cytotoxicity against human SKBR3 cells after 72 hrs by alamar blue assay. Format: functional, SK-BR-3. In a few lines:
as §2

Where [6] appears, read: Homo sapiens, MOLM-13, 16 h, read-out: IC50.
The mark [7] stands for this setting: Homo sapiens, Kasumi 1, 72 h, read-out: IC50.

The values that follow come from ChEMBL document CHEMBL3124909, “Heat shock protein 70 inhibitors. 2. 2,5'-thiodipyrimidines, 5-(phenylthio)pyrimidines, 2-(pyridin-3-ylthio)pyrimidines, and 3-(phenylthio)pyridines as reversible binders to an allosteric site on heat shock protein 70” (J Med Chem, 2014).

By IC50 is commonly meant the midpoint of a concentration-inhibition curve.

Turning to `CCCCCCCC(=O)Nc1cc(N)nc(Sc2c(OC)nc(N3CCN(C)CC3)nc2OC)n1`, the IC50 with MOLM-13 (setting [6]) was greater than 50 µM. The INH is greater than 25 µM in the assay on SK-BR-3 [1], greater than 25 µM in the assay on SK-BR-3 [2], greater than 500 µM in assay [3] and greater than 25 µM with SK-BR-3 [4].

Take `CN1CCN(c2ncc(Sc3cccc(NC(=O)C4CCCN4)c3)c(OCc3ccccc3)n2)CC1` (stereo not drawn): the IC50 in the assay on MOLM-13 (setting [6]) amounted to 1.7 µM; in the assay with Kasumi 1 (setting [7]), 2.9 µM.

`CC(C)C(N)C(=O)Nc1cccc(Sc2cnc(N3CCN(C)CC3)nc2OCc2ccccc2)c1` (stereo not drawn): the figures for the IC50 in the assay with MOLM-13 (setting [6]) and in the assay on Kasumi 1 (setting [7]) were 2.4 µM and 3.1 µM, respectively.

On to `COc1nc(N2CCN(C)CC2)nc(OC)c1Sc1cccc(NC(=O)c2ccccc2)c1`, for which the GI in assay [5] came out at 8 µM. In addition, the results for the IC50 in the assay with MOLM-13 (setting [6]) and in the assay on Kasumi 1 (setting [7]) were 8 µM and 8.1 µM, respectively. Besides, the INH is 10 µM in the assay on SK-BR-3 [1], 7.5 µM in the assay on SK-BR-3 [2], 497 µM in assay [3] and 7.5 µM in the assay on SK-BR-3 [4].

For `CCOc1nc(N2CCN(C)CC2)nc(OCC)c1Sc1nc(N)cc(NC(=O)CC)n1`, in assay [5], the GI amounted to 55 µM. In addition, the IC50 in the assay with MOLM-13 (setting [6]) turned out to be 37 µM; in the assay with Kasumi 1 (setting [7]), 51.4 µM. Further, the INH in the assay with SK-BR-3 [1] is 70 µM; in the assay on SK-BR-3 [2] it was 80 µM; in assay [3], greater than 250 µM; with SK-BR-3 [4], 50 µM.

Regarding `CCC(=O)Nc1cccc(Sc2c(OC)nc(N3CCN(C)CC3)nc2OC)c1`, the GI in assay [5] is 55 µM. Also, in the assay with MOLM-13 (setting [6]), the IC50 came out at 65 µM. Further, the INH with SK-BR-3 [1] is 80 µM; in the assay on SK-BR-3 [2], 75 µM; in assay [3] it was greater than 500 µM; in the assay on SK-BR-3 [4], 75 µM.

Consider `CN1CCN(c2ncc(Sc3cccc(NC(=O)c4ccccc4)c3)c(OCc3ccccc3)n2)CC1`, for which the half-maximal inhibitory concentration (IC50) is 4.1 µM in the assay with MOLM-13 (setting [6]) and 3.1 µM in the assay on Kasumi 1 (setting [7]).

In assay [5], `C=CC(=O)Nc1cc(N)nc(Sc2c(OCC)nc(N3CCN(C)CC3)nc2OCC)n1` registered a GI of 1.1 µM. Further, the INH in the assay with SK-BR-3 [1] is 2.5 µM; in the assay on SK-BR-3 [2], 1.5 µM; in assay [3] it was greater than 500 µM; in the assay on SK-BR-3 [4], 1 µM.

As for `CC(=O)Nc1cccc(Sc2cnc(N3CCN(C)CC3)nc2OCc2ccccc2)c1`, the IC50 amounted to 10.2 µM in the assay with MOLM-13 (setting [6]) and 5.2 µM in the assay with Kasumi 1 (setting [7]).

For `C=CCC(=O)Nc1cccc(Sc2c(OC)nc(N3CCN(C)CC3)nc2OC)c1`, the IC50 in the assay on MOLM-13 (setting [6]) came to 65 µM.

As for `CN1CCN(c2ncc(Sc3cccc(NC(=O)CN)c3)c(OCc3ccncc3)n2)CC1`, the IC50 in the assay on MOLM-13 (setting [6]) stood at 7.8 µM; in the assay on Kasumi 1 (setting [7]) it was 10.7 µM.

With `CCOc1nc(N2CCN(C)CC2)nc(OCC)c1Sc1nc(N)cc(NC(=O)C2CC2)n1`, the IC50 with MOLM-13 (setting [6]) was 95 µM.

Take `CCC(=O)Nc1ccnc(Sc2c(OC)nc(N3CCN(C)CC3)nc2OC)n1`: the IC50 in the assay with MOLM-13 (setting [6]) is 142 µM.

For `COc1nc(N2CCN(C)CC2)nc(OC)c1Sc1cccc(NC(=O)CN)c1`, the GI in assay [5] amounted to 25 µM. The results for the IC50 in the assay on MOLM-13 (setting [6]) and in the assay on Kasumi 1 (setting [7]) were 18 µM and 22.5 µM, respectively. The INH is 20 µM in the assay with SK-BR-3 [1], 40 µM with SK-BR-3 [2], greater than 500 µM in assay [3] and 20 µM in the assay on SK-BR-3 [4].

The molecule `COc1nc(N2CCN(C)CC2)ncc1Sc1cccc(NC(=O)CN)c1` registered a GI in assay [5] of 15 µM. Besides, the IC50 with MOLM-13 (setting [6]) worked out at 13 µM; in the assay with Kasumi 1 (setting [7]) it was 25.2 µM. Besides, the INH with SK-BR-3 [1] was 15 µM; with SK-BR-3 [2], 19 µM; in assay [3] it was greater than 500 µM; in the assay with SK-BR-3 [4] it was 18 µM.

For `Cc1nc(N2CCN(C)CC2)nc(C)c1Sc1nccc(NC(=O)C2CC2)n1`, the IC50 was found to be 68 µM in the assay with MOLM-13 (setting [6]) and 60.5 µM with Kasumi 1 (setting [7]).

Turning to `CCC(=O)Nc1ccnc(Sc2ccc(N3CCN(C)CC3)nc2OC)n1`, the IC50 in the assay with MOLM-13 (setting [6]) was 102 µM.

Take `COc1nc(N2CCN(C)CC2)nc(OC)c1Sc1cccc(NC(=O)C2CCCCC2)c1`: the half-inhibitory concentration (IC50) result in the assay with MOLM-13 (molm-13) and with Kasumi 1 (kasumi 1) was “ND(Insoluble)” in each case.

For the molecule `CN1CCN(c2ccc(Sc3cccc(NC(=O)CN)c3)c(O)n2)CC1`, in the assay with MOLM-13 (setting [6]), the IC50 is greater than 250 µM.

Take `CN1CCN(c2ncc(Sc3cccc(NC(=O)CN)c3)c(-c3ccccc3)n2)CC1`: the figures for the IC50 with MOLM-13 (setting [6]) and with Kasumi 1 (setting [7]) were 25.2 µM and 20.8 µM, respectively.

Turning to `COc1nc(N2CCN(C)CC2)ccc1Sc1cccc(NC(=O)c2ccccc2)c1`, the GI in assay [5] stood at 20 µM. For the same molecule, the IC50 with MOLM-13 (setting [6]) was determined as 20 µM; in the assay with Kasumi 1 (setting [7]), 4.7 µM. In addition, the INH in the assay on SK-BR-3 [1] was 20 µM; in the assay with SK-BR-3 [2] it was 25 µM; in assay [3], greater than 250 µM; in the assay on SK-BR-3 [4] it was 19 µM.

For `CC(N)C(=O)Nc1cccc(Sc2cnc(N3CCN(C)CC3)nc2OCc2ccccc2)c1` (stereo not drawn), the values for the IC50 in the assay on MOLM-13 (setting [6]) and with Kasumi 1 (setting [7]) were 2 µM and 4.8 µM, respectively.

On to `COc1nc(N2CCN(C)CC2)nc(OC)c1Sc1nc(N)cc(NC(C)=O)n1`, for which the IC50 in the assay on MOLM-13 (setting [6]) was determined as 165 µM. The INH is 150 µM with SK-BR-3 [1], 180 µM in the assay on SK-BR-3 [2], greater than 500 µM in assay [3] and 125 µM in the assay with SK-BR-3 [4].

Regarding `COc1nc(N2CCN(C)CC2)nc(OC)c1Sc1cccc(NC(=O)C2CCC2)c1`, in assay [5], the GI came out at 70 µM. The values for the IC50 in the assay on MOLM-13 (setting [6]) and with Kasumi 1 (setting [7]) were 60 µM and 47.2 µM, respectively. Also, the INH in the assay with SK-BR-3 [1] was 45 µM; in the assay on SK-BR-3 [2] it was 75 µM; in assay [3], greater than 250 µM; in the assay on SK-BR-3 [4], 70 µM.

Turning to `COc1nc(N2CCN(C)CC2)ccc1Sc1cccc(NC(=O)C2CC2)c1`, the IC50 in the assay with MOLM-13 (setting [6]) turned out to be 32 µM; in the assay on Kasumi 1 (setting [7]) it was 36.4 µM.

With `COc1nc(N2CCN(C)CC2)nc(OC)c1Sc1nccc(NC(C)=O)n1`, in the assay with MOLM-13 (setting [6]), the IC50 was 150 µM.

On to `CCC(=O)Nc1ccnc(Sc2c(C)nc(N3CCN(C)CC3)nc2C)n1`, for which the IC50 in the assay on MOLM-13 (setting [6]) is 98 µM.

`Cc1nc(N2CCN(C)CC2)nc(C)c1Sc1nccc(NC(=O)c2ccco2)n1` gave a GI in assay [5] of 30 µM. Besides, the figures for the IC50 in the assay with MOLM-13 (setting [6]) and with Kasumi 1 (setting [7]) were 32 µM and 30.3 µM, respectively. Moreover, the INH with SK-BR-3 [1] was 25 µM; in the assay on SK-BR-3 [2], 30 µM; in assay [3], greater than 250 µM; in the assay with SK-BR-3 [4], 25 µM.

Take `COc1nc(N2CCN(C)CC2)ccc1Sc1nccc(NC(=O)C2CC2)n1`: the IC50 was found to be 63 µM in the assay with MOLM-13 (setting [6]) and 58.5 µM with Kasumi 1 (setting [7]).

On to `COc1nc(N2CCN(C)CC2)nc(OC)c1Sc1nc(N)cc(NC(=O)CCN(C)C)n1`, for which the figures for the IC50 in the assay with MOLM-13 (setting [6]) and in the assay with Kasumi 1 (setting [7]) were 25 µM and 14.7 µM, respectively. The INH was 50 µM in the assay on SK-BR-3 [1], 75 µM in the assay on SK-BR-3 [2], greater than 500 µM in assay [3] and 70 µM with SK-BR-3 [4].

Regarding `CCC(=O)Nc1cccc(Sc2ccc(N3CCN(C)CC3)nc2OC)c1`, the IC50 in the assay on MOLM-13 (setting [6]) is 39 µM.

Turning to `COc1nc(N2CCN(C)CC2)ccc1Sc1cccc(NC(=O)CN)c1`, the IC50 in the assay with MOLM-13 (setting [6]) stood at 21 µM; in the assay with Kasumi 1 (setting [7]) it was 19.1 µM.

Molecule `C=CC(=O)Nc1ccnc(Sc2c(C)nc(N3CCN(C)CC3)nc2C)n1` returned a GI in assay [5] of 1.8 µM. In addition, the INH in the assay on SK-BR-3 [1] is 5 µM; with SK-BR-3 [2], 5 µM; in assay [3] it was greater than 500 µM; with SK-BR-3 [4] it was 4 µM.
